A selection: hits, their analogues and other compounds. The true share with any hit is near 1.9%.
bCat nuc transl – modulators of beta-catenin nuclear translocation, primary screen, imaging, HeLa cells, immunofluorescence, high-content | 190,000 tested, 0.3% active | nuclear translocation activity, % at 5 µM | AID 1665, 2009;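 active means nuclear translocation activity above 50% at 5 µM, with a well cell count of 50 or more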;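 further: per-cell ratio of nuclear to cytoplasmic median beta-catenin stain intensity; plate controls were DMSO negative control for no effect and GSK-3 inhibitor IX positive control for full effect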
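Signal – beta-catenin immunofluorescence imaging with DAPI · Test system – human HeLa cell line · Dosing – 5 µM primary single dose, 0.1% DMSO, 0.02–20 µM confirmation series · Measure – % activation, nuclear-to-cytoplasmic median beta-catenin signal ratio per cell · Incubation – 24 h compound exposure at 37°C, 5% CO2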
ROMK primary – ROMK potassium channel modulators, primary screen, cell-based, thallium flux, MLSMR library. ATP-sensitive inward rectifier potassium channel 1 (Homo sapiens), P48048. Tet-inducible ROMK, thallium flux fluorescence; actives lie on both sides. B-score at 10 µM. 130,000 tested, 2% active. AID 1918, 2009;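 active means signal ratio slope over the read window, or its plate-corrected B-score, at least 3 SD from the plate mean, either direction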;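 further: B-score of the F/F0 ratio slope over 7 to 12 s after thallium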
Target sequence (P48048 whole entry, looked up): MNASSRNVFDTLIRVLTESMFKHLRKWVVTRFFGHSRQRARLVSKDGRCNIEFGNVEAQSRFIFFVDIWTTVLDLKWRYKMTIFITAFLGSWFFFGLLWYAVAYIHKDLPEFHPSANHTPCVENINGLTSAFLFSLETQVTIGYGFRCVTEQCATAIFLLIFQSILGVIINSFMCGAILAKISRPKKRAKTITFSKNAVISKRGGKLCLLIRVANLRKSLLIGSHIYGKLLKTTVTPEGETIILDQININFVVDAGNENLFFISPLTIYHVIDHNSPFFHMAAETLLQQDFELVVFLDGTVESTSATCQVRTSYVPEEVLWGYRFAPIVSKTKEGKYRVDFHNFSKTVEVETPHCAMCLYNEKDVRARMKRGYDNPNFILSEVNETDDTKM
MT stabilize HCS – microtubule stabilizers in HeLa cells, primary screen, imaging, high-content imaging; HeLa tubulin immunostaining HCS, 24 h; share of cells brighter than vehicle mean+2SD; % tubulin-high responders, % at 10 µM; 200,000 tested, 0.83% active;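 active means plate Z-score above 3 for both tubulin-high and condensed-nucleus cell shares, with cell loss under 80%, at 10 µM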;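 further: anti alpha tubulin signal scored within the nucleus-defined area of each cell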
* hit, by the source's call; ? = inconclusive; . = not tested or not shown.

SMILES	bCat nuc transl	ROMK primary	MT stabilize HCS
COc1ccc(CCNC(=O)Cn2c(=O)[nH]c3ccsc3c2=O)cc1OC	1.1	0.259	3.4
Clc1ccccc1-c1nc2nc3ccccc3nc2n1-c1ccc2c(c1)OCO2	-1.1	.	2.8
CCOc1ccc(OCC)c(NC(=O)CN2CCN(c3cccc(C)c3)CC2)c1	0.2	-0.161	3.5
CCN(CC)c1ccc(NC(=O)c2ccccc2F)cc1	.	.	52.4*
CCOC(=O)c1c(CN2CCN(c3ccccc3)CC2)oc2ccc(O)cc12	3.0	.	12.6*
COc1ccccc1-c1nnc2n1N=C(c1ccc(O)c(O)c1)CS2	41.0	2.37	20.6*
CCOc1ccccc1N1CCN(C(=O)C2c3ccccc3Oc3ccccc32)CC1	59.5*	.	39.6*
COC(=O)c1ccc(-c2nc(O)c3cnccn23)cc1	1.0	0.893	3.5
COc1ccc(/C=C(/Sc2nnc(-c3ccc(Cl)cc3)o2)C(=O)O)cc1	2.0	0.483	3.7
Cc1nc2c(C)cccc2cc1C(=O)N/N=C/c1ccc(N(C)C)cc1	38.9	2.18	40.0*
O=C(CSc1nnnn1C1CCCCC1)Nc1ccccc1F	0.3	-1.6	2.7
CCOc1cc(Cl)c(NC(C)=O)cc1OCC	3.0	-0.69	5.3
COc1cc(CNC(C)(C)CO)cc(Br)c1OCc1ccc(Cl)cc1Cl	?	-1.42	5.1
COc1ccc(C)cc1N(C(=O)c1ccccc1)c1nc2ccccc2s1	4.9	.	4.9
COc1ccccc1-n1c(=O)c2c3c(sc2n2c(=S)[nH]nc12)CCC3	0.8	1.42	2.9
CC(C)C(=O)NC(=S)Nc1ccc(S(=O)(=O)N(C)Cc2ccccc2)cc1	1.6	-0.262	42.2*
CSc1ccc(/C=N/NC(=O)c2ccc(O)cc2)cc1	2.9	.	3.5
O=S(=O)(Nc1cc(C(F)(F)F)ccc1N1CCOCC1)c1ccc2ccccc2c1	-4.1	0.108	2.2
Cc1ccc(C(=O)Cn2nnc(-c3cccs3)n2)cc1	0.3	.	.
CN1CC=C2C(C#N)=C(N)C(C#N)(C#N)[C@H](c3ccoc3)[C@H]2C1	.	-2.8*	1.6
CCO[C@@H]1OC(C(=O)NCc2ccccc2)=C[C@H](C2CC2)[C@H]1CCCO	-1.2	.	1.5
O=C(CCNC(=O)Cn1ccc2ccccc2c1=O)NCc1ccc(F)cc1Cl	-1.4	-0.184	4.5
O=C(N/N=C/c1cccc(C(F)(F)F)c1)c1cc2c(s1)-c1ccccc1CC2	2.3	.	13.6
O=C(NC(=S)Nc1ccccc1O)c1ccccc1Cl	1.8	0.345	4.7
CCCC(=O)Nc1ccc(C(=O)Nc2cccc(OC)c2)cc1	-0.5	0.659	2.9
SMILES	bCat nuc transl	ROMK primary	MT stabilize HCS
O=C(CSc1nn(-c2ccc(Cl)cc2)c(=S)s1)NCC1CCCO1 (centres undefined)	0.6	-0.978	1.9
COc1ccc(CN2C=C3C(=O)C(C)(OC(=O)C4CCCC4)C(=O)C=C3C=C2c2ccsc2)cc1 (centres undefined)	50.1*	.	.
Cc1c(C(=O)C(=O)N2CC=C(c3ccccc3)CC2)c2ccccc2n1C	61.5*	.	14.8
CCO[C@@H]1OC(C(=O)NCc2nc3ccccc3[nH]2)=C[C@H](C2CC2)[C@H]1CCCO	8.8	.	27.5*
CCc1ccc2nc(NC(=O)c3cc(C)on3)sc2c1	36.3	.	38.1*
CC1(c2cccc3ccccc23)NC(=O)N(CC(=O)NC2CCS(=O)(=O)C2)C1=O (centres undefined)	1.0	.	7.1
COCc1nnc(NS(=O)(=O)c2c(C)cc(C)cc2C)s1	-6.8	0.0609	1.3
COc1ccc(S(=O)(=O)NC2CC(C)(C)NC(C)(C)C2)c(C)c1C	.	-0.423	2.7
COc1cccc([C@@H]2Oc3ccc(OC)cc3C(=O)[C@H]2OC(=O)NCc2ccc3c(c2)OCO3)c1	.	2.19	3.1
Clc1ccc2c(c1)C(C1=NCCN1)c1ccccc1CS2 (centres undefined)	.	-0.262	24.1*
O=C(/C(=C\c1ccccc1)c1nc2ccccc2[nH]1)c1ccc(Cl)cc1	0.9	.	22.2*
CC(OC(=O)C1=COCCO1)C(=O)Nc1cc(S(=O)(=O)N2CCCCC2)ccc1Cl (centres undefined)	-1.4	0.802	2.1
CC(=O)N1CSCC1C(=O)NNS(=O)(=O)c1cccc(C(F)(F)F)c1 (centres undefined)	-0.3	.	.
Clc1ccc(Nc2ncn[nH]2)c(Cl)c1	-0.3	-1.42	6.8
CCCNC(=S)N1CCC(C(=O)c2ccc(OC)cc2)CC1	.	.	2.1
CC1=NN(C(=S)Nc2ccccc2)C(C)(C)C1	0.2	-0.208	0.3
O=C1CC2c3ccccc3C1C1C(=O)N(CCO)C(=O)C21 (centres undefined)	-1.1	0.335	2.9
Cc1ccc(S(=O)(=O)N2CCCC2)cc1[N+](=O)[O-]	0.1	1.58	1.8
